The text below walks through data of ChEMBL document CHEMBL1156167 (Bioorg Med Chem Lett, 2010).

Molecules are shown by their SMILES. pEC50, pIC50: −log10 of the molar value. Active and inactive are the calls of the source. The calls are words filed in the database; no cut-off is given here. Some results are limits rather than exact numbers.

For series [1], the target named is T1, Sphingosine 1-phosphate receptor 3 (Homo sapiens, UniProt Q99500). As to the kind of experiment: Displacement of [33P]sphingosine-1-phosphate from human S1P3 receptor expressed in HEK293T cells after 60 mins by scintillation counting. In kind it is cell-based, HEK-293T.
For series [2], the target named is T2, Sphingosine 1-phosphate receptor 1 (Homo sapiens, UniProt P21453). As to the kind of experiment: Displacement of [33P]sphingosine-1-phosphate from human S1P1 receptor expressed in HEK293T cells after 60 mins by scintillation counting. In kind it is cell-based, HEK-293T.
Series [3] concerns Mus musculus. As to the kind of experiment: Immunomodulatory activity in C57BL/6 mouse assessed as induction of lymphopenia at 0.3 to 10 mg/kg, po after 6 hrs by complete blood count analysis. In kind it is functional, organism-based. Summed up: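 Mouse given a single oral dose of the pro-drug alcohol at 0.3, 1.0, 3.0 or 10.0 mg/kg alongside a vehicle group. Circulating lymphocyte redistribution was measured 6 h post-dose and expressed as lymphopenia relative to vehicle.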

Series [4] is filed under the species Homo sapiens. As to the kind of experiment: Selectivity ratio of IC50 for human S1P3 receptor to IC50 for human S1P1 receptor by [33P]sphingosine-1-phosphate displacement assay.
Series [5] has as its target T2, Sphingosine 1-phosphate receptor 1. As to the kind of experiment: Ratio of compound IC50 to PPI-4667-P IC50 for human S1P1 receptor expressed in HEK293T cells. In kind it is cell-based. The note with it: HEK-293T.
Series [6] concerns Mus musculus. As to the kind of experiment: Metabolic stability in C57BL/6 mouse assessed as alcohol pro-drug to phosphate drug conversion at 10 mg/kg, po after 6 hrs. The series is classed as ADME, organism-based. The arrangement: dose 10 mg/kg, route oral. The note with it: in vivo. Summed up:
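Alcohol pro-drug dosed orally to mouse at 10 mg/kg. At 6 h, the amount converted in vivo to the phosphate was determined and expressed as percent conversion of alcohol to phosphate.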

The target of series [7] is T3, Sphingosine 1-phosphate receptor 4 (Homo sapiens, UniProt O95977).
T3 sequence (O95977 whole entry): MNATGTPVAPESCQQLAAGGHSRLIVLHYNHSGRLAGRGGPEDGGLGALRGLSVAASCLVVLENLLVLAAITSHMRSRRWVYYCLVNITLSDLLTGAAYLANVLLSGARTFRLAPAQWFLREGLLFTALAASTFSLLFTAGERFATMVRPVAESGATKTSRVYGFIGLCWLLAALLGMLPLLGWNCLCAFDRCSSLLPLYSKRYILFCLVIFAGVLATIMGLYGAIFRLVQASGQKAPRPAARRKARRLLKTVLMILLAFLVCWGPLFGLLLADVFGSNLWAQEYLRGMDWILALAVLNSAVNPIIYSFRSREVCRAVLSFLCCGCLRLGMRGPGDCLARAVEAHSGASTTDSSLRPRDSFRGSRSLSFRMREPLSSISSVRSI
As to the kind of experiment: Displacement of [33P]sphingosine-1-phosphate from human S1P4 receptor expressed in HEK293T cells after 60 mins by scintillation counting. In kind it is cell-based, HEK-293T.

The test system of series [8] is Mus musculus. As to the kind of experiment: Immunomodulatory activity in C57BL/6 mouse assessed as induction of lymphopenia at 10 mg/kg, po after 6 hrs by complete blood count analysis. The series is classed as functional. Summed up:
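Pro-drug alcohol given to mouse as a single oral dose of 10 mg/kg. Redistribution of circulating lymphocytes was measured 6 h post-dose and reported as percent lymphopenia.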

Series [9] is filed under the species Homo sapiens. As to the kind of experiment: Selectivity ratio of EC50 for human S1P3 receptor to EC50 for human S1P1 receptor by gamma-[35S]GTP binding assay. The series is classed as functional.
In series [10] the target is T1, Sphingosine 1-phosphate receptor 3. As to the kind of experiment: Agonist activity at human S1P3 receptor expressed in HEK293T cells assessed as stimulation of gamma-[35S]GTP binding after 30 mins by scintillation counting.
The target in series [11] is Sphingosine 1-phosphate receptor 5 (Homo sapiens, UniProt Q9H228). As to the kind of experiment: Displacement of [33P]sphingosine-1-phosphate from human S1P5 receptor expressed in HEK293T cells after 60 mins by scintillation counting. In kind it is cell-based, HEK-293T.
The target in series [12] is T2, Sphingosine 1-phosphate receptor 1. As to the kind of experiment: Agonist activity at human S1P1 receptor expressed in HEK293T cells assessed as stimulation of gamma-[35S]GTP binding after 30 mins by scintillation counting.

T1 sequence (Q99500 whole entry): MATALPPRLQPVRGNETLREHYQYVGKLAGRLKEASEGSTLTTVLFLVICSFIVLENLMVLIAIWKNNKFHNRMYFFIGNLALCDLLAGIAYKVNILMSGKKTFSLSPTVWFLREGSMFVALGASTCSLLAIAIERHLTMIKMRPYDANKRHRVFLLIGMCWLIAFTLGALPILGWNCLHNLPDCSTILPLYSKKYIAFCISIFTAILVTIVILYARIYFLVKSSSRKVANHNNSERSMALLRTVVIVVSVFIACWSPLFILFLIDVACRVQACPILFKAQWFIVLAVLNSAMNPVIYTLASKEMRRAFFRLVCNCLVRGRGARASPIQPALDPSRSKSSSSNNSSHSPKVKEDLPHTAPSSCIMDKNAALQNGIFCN
Chain of Sphingosine 1-phosphate receptor 5 (Q9H228 whole entry): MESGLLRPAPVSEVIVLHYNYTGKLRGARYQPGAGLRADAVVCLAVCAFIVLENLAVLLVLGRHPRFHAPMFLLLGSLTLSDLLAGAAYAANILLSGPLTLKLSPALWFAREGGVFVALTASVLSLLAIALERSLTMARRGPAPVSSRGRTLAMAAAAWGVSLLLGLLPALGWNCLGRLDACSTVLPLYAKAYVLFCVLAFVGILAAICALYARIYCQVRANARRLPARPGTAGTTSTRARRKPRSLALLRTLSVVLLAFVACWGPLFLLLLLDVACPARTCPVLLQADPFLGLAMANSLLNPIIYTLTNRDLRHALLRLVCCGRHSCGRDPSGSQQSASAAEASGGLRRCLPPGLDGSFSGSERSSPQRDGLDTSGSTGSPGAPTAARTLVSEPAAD
T2 sequence (P21453 whole entry): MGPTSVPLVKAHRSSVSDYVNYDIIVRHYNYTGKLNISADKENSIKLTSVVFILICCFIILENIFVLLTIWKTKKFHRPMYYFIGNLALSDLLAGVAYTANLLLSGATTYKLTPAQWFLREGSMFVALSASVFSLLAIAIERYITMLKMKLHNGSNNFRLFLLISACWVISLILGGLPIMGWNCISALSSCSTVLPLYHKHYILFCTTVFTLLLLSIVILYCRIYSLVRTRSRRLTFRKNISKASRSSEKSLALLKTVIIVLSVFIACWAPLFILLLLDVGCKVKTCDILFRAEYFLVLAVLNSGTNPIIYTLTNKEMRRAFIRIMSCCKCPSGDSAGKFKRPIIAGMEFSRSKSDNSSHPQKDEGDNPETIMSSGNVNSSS

What is called pIC50 is the IC50 on a negative log10 scale, so that one unit is a factor of ten. Low readings indicate a high IC50, high ones a low IC50. `C[C@](N)(COP(=O)(O)O)C(=O)Nc1ccc(OCCc2ccc(-c3ccccc3)cc2)c(C(=O)O)c1`: the pIC50 in series [1] and in series [2] was less than 5.00 throughout.
For the molecule `C[C@](N)(CO)c1nc(-c2ccc(OCc3ccc(-c4ccccc4)cc3)c(C(F)(F)F)c2)c[nH]1`, the result in series [3] was Active.
On to `Cc1cc(NC(=O)[C@@](C)(N)COP(=O)(O)O)ccc1OCCc1ccc(-c2ccccc2)cc1`, for which the pIC50 was 5.49 in series [1] and 8.22 in series [2]. Besides, the Ratio IC50 in [4] is 542.
`C[C@](N)(COP(=O)(O)O)C(=O)Nc1ccc(OCCc2ccc(-c3ccccc3)cc2)c(Cl)c1`: the pIC50 in [1] is 6.55; in series [2], 9.10. Further, the Ratio IC50 in [4] is 356.
Consider `C[C@](N)(COP(=O)(O)O)C(=O)Nc1ccc(OCCc2ccc(-c3ccccc3)cc2)c(C#N)c1`, for which the values for the pIC50 in series [1] and in series [2] were 5.70 and 8.47, respectively. Also, the values for the Ratio IC50 in [4] and in series [5] were 588 and 3, respectively.
As a reminder, the pEC50 is the EC50 on a negative log10 scale, so that one unit is a factor of ten. Take `C[C@](N)(COP(=O)(O)O)c1nc(-c2ccc(OCc3ccc(-c4ccccc4)cc3)c(C(F)(F)F)c2)c[nH]1`: the Activity is given as 70.1% in series [6] and 85% in series [8]. The pIC50 in [7] was 8.36; in series [1] it was 5.70; in series [11] it was 8.02; in series [2], 9.64. The Ratio IC50 in series [4] was found to be 8700. For the same molecule, in series [9], the Ratio EC50 is more than 1850. The figures for the pEC50 in [10] and in [12] were less than 5.52 and 8.79, respectively.
With `C[C@](N)(CO)C(=O)Nc1ccc(OCCc2ccc(-c3ccccc3)cc2)cc1`, in series [6], the Activity came to 14%.
On to `C[C@](N)(COP(=O)(O)O)c1nc(-c2ccc(OCCc3ccc(-c4ccccc4)cc3)c(C(F)(F)F)c2)c[nH]1`, for which the figures for the Activity in [6] and in series [8] were 6.8% and 64%, respectively. The pIC50 in [7] is 8.19; in series [1], less than 4.00; in series [11] it was 6.74; in [2], 8.03. Besides, the Ratio IC50 in [4] was more than 10000. Moreover, in series [9], the Ratio EC50 is more than 134. Moreover, the pEC50 in series [10] is less than 5.52; in series [12] it was 7.65.
As to `C[C@](N)(CO)C(=O)Nc1ccc(SCCc2ccc(-c3ccccc3)cc2)cc1`, the Activity in series [8] is listed as 21%.
Consider `CNC(=O)c1cc(NC(=O)[C@@](C)(N)COP(=O)(O)O)ccc1OCCc1ccc(-c2ccccc2)cc1`, for which the pIC50 in series [1] is less than 6.00; in series [2] it was 6.30.
Take `C[C@](N)(COP(=O)(O)O)C(=O)Nc1ccc(OCCc2ccc(-c3ccccc3)cc2)c(C(F)(F)F)c1`: the pIC50 is 8.47 in series [7], 5.35 in series [1], 7.06 in series [11] and 9.62 in [2]. Moreover, the Ratio IC50 in [4] is 18800. Also, the Ratio EC50 in [9] was more than 2080. Moreover, the figures for the pEC50 in series [10] and in series [12] were less than 5.52 and 8.84, respectively.
In the case of `C[C@](N)(COP(=O)(O)O)C(=O)Nc1ccc(OCCc2ccc(-c3ccccc3)cc2)cc1`, the pIC50 in [7] was 7.99; in [11], 7.36. Further, the Ratio IC50 in [4] stood at 190. The Ratio EC50 in series [9] worked out at 231. The pEC50 was 6.92 in [10] and 9.28 in series [12].
With `C[C@](N)(COP(=O)(O)O)C(=O)Nc1ccc(C(=O)CCc2ccc(-c3ccccc3)cc2)cc1`, the pIC50 was 7.88 in series [7], 5.42 in series [1], 5.87 in series [11] and 8.38 in series [2]. In series [4], the Ratio IC50 worked out at 917. The Ratio EC50 in series [9] is more than 164. In addition, the pEC50 was less than 5.52 in series [10] and 7.74 in series [12].
Regarding `C[C@](N)(CO)C(=O)Nc1ccc(C(=O)NCc2ccc(-c3ccccc3)cc2)cc1`, the Activity in series [8] came out at 32%.
Take `CCCCCCCCCCCCC/C=C/[C@@H](O)[C@@H](N)COP(=O)(O)O`: the results for the pIC50 in [7], in [1] and in series [2] were 8.98, 9.04 and 9.11, respectively. Moreover, the pEC50 in series [10] was 8.62; in series [12], 8.25.
For the molecule `C[C@](N)(COP(=O)(O)O)C(=O)Nc1ccc(OCCc2ccc(-c3ccccc3)cc2)c(C(N)=O)c1`, the figures for the pIC50 in series [1] and in series [2] were less than 6.00 and 6.82, respectively.
Consider `C[C@](N)(COP(=O)(O)O)c1nc(-c2ccc(OCc3ccc(-c4ccccc4)cc3)cc2)c[nH]1`, for which the Ratio IC50 in [4] amounted to 19. The Ratio EC50 in series [9] was 25. For the same molecule, the pEC50 in series [10] is 7.26; in series [12] it was 8.66.
With `COC(=O)c1cc(NC(=O)[C@@](C)(N)COP(=O)(O)O)ccc1OCCc1ccc(-c2ccccc2)cc1`, the pIC50 was less than 5.00 in series [1] and 7.68 in series [2]. Moreover, the Ratio IC50 in series [4] was more than 476.
Regarding `C[C@](N)(COP(=O)(O)O)C(=O)Nc1ccc(OCCc2ccc(-c3ccccc3)cc2)cc1C(F)(F)F`, the pIC50 in [1] was 6.15; in series [2], 8.19. In series [4], the Ratio IC50 amounted to 109.
In the case of `C[C@](N)(CO)C(=O)Nc1ccc(C(=O)CCc2ccc(-c3ccccc3)cc2)cc1`, the Activity was 40% in series [6] and 84% in series [8].
For `C[C@](N)(COP(=O)(O)O)C(=O)Nc1ccc(OCCc2ccc(-c3ccccc3)cc2)c(Br)c1`, the pIC50 was 6.00 in series [1] and 8.89 in series [2]. In addition, the Ratio IC50 in series [4] was found to be 769.
